Measurements published in publication PMC4355043 (Bioorganic & medicinal chemistry letters, 2014).

What was measured:
Assay type in all cases: cell-based
[1] = test system: amphotropic murine leukemia virus (AMLV) Env pseudotyped HIV-1 virus; conditions: result in words
[2] = test system: HIV-1 92UG037 (subtype A); experiment: replication of fully infectious virus in primary human PBMCs, isolate 92UG037; conditions: isolate 92UG037, subtype A
[3] = test system: HIV-1 91US004 (subtype B); experiment: replication of fully infectious virus in primary human PBMCs, isolate 91US004; conditions: isolate 91US004, subtype B
Method in brief: (§1)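 Primary human PBMCs infected with fully infectious isolates from HIV-1 subtypes A, B, C and D, plus one HIV-2 isolate, to measure inhibition of viral replication. Toxicity to the same PBMCs was assessed concomitantly with an MTS assay. IC50 is the half-maximal inhibitory concentration and TC50 the half-maximal toxic concentration. Antiviral index is calculated as TC50/IC50.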

[4] = test system: HIV-1 94US_33931 N (subtype B); conditions: isolate 94US_33931 N
Method in brief: as §1

[5] = test system: HIV-1 98US_MSC5016 (subtype C); conditions: isolate 98US_MSC5016, subtype C
[6] = test system: HIV-1 99UG_A07412M1 (subtype D); conditions: isolate 99UG_A07412M1, subtype D
Method in brief: as §1

HIV-2CDC310319 = experiment: replication of fully infectious virus in primary human PBMCs, HIV-2 isolate; conditions: result in words
Method in brief: as §1

[7] = test system: primary human peripheral blood mononuclear cells (PBMCs); experiment: toxicity to PBMCs using an MTS assay; conditions: run concomitantly with each isolate
Method in brief: as §1

Compound: COc1ncc(OC)c2c(C(=O)C(=O)N3CC4CN(C(=O)c5ccccc5)CC4C3)c[nH]c12 (stereo not drawn) [SC08]
- inhibition of AMLV-pseudotyped HIV-1 (specificity) [1]: no inhibition

Compound: COc1cnc(-n2cnc(C)n2)c2[nH]cc(C(=O)C(=O)N3CC4CN(C(=O)C5=CCCCC5)CC4C3)c12 (stereo not drawn) [SC26]
- Antiviral index (TC50/IC50) [2]: >3.97
- Antiviral index (TC50/IC50) [3]: >513
- Antiviral index (TC50/IC50) [4]: > 166,666
- Antiviral index (TC50/IC50) [5]: >25.6
- Antiviral index (TC50/IC50) [6]: >204
- effect on the replication of an HIV-2 isolate (HIV-2CDC310319): no effect
- C50 (half-maximal toxic concentration) [7]: >100 MM

Compound: COc1cnc(Cl)c2[nH]cc(C(=O)C(=O)N3CC4CN(C(=O)c5ccccc5)CC4C3)c12 (stereo not drawn) [SC07]
- inhibition of AMLV-pseudotyped HIV-1 (specificity) [1]: no inhibition
